Cneo AK release – Cryptococcus neoformans cell lysis inducers, primary screen, AK release luminescence, single concentration | C. neoformans lysis, adenylate kinase release luminescence, 4 h; normalised: neutral wells 0, clomiphene wells 100 | lysis activity, % at 15 µM | 0.2% of 360,000 active;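 active means mean lysis activity across replicates of at least 80%, whatever share of replicates individually reach that level; inactive means mean lysis activity below 80%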
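Material – log-phase Cryptococcus neoformans yeast cells · Input – 5 × 10^6 yeast cells/mL · Medium – fresh YPD growth medium · Doses – single compound concentration per well · Timing – static 4 h at 37 °C with compound, 1 h detection · Detection – adenylate kinase release luminescence · Read-out – signal increase indicating cell lysis · Control set – Clomiphene as positive lysis control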
F508del corr – F508del CFTR correction, initial screen, CFBE line, single point. 0.36% of 350,000 active. CFBE cells, YFP halide quenching; stimulated with forskolin plus potentiator P3; % fluorescence drop versus neutral controls. AID 720511, 2013. activity (quench increase), % at 7.58 µM;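 active means mean added fluorescence quench of at least 8% versus neutral control, with both replicates also reaching 8%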;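 further: cells transiently co-express mutant CFTR-F508del with the halide-sensitive YFP; corrector assay measuring rescue of mutant channel to the surface after 24 h compound exposure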
Env fusion inh – inhibitors of HIV-1 Env-driven cell-cell fusion, primary screen, HeLa-JRFL effector, CEM21 target cells, luciferase | inhibition, % at 12.3 µM | 1.1% of 360,000 active | AID 651610, 2012;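 active means mean replicate inhibition score of at least 50 and every replicate individually at or above 50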
Ecoli rRNA inh – reduced GFP signal of wild-type E. coli, primary screen, bacterial rRNA inhibitor project, GFP/RFP fluorescence, OD600, single point | E. coli WT GFP vs humanized-ribosome RFP mutants, 24 h; stronger effect = lower value; DMSO median 0, no signal -100 | GFP signal change (wild-type ribosome), % (no concentration beside the values) | AID 720706, 2013 | 1.6% of 350,000 active;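 active means significant combined selectivity score with lowered wild-type GFP, culture density cut under 30%, mutant RFP and density less affected; inactive means any of these conditions unmet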
miR-122 sensor – miR-122 Renilla sensor signal increase in Huh7, primary screen, miR-122 inhibitor project, cell-based, single point, plate reader; activation (reporter increase), % at 12.5 µM; 0.3% of 340,000 active; Huh7 miR-122 Renilla luciferase sensor, 48 h; neutral wells = 0, positive control = 100;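 active means mean replicate activation score at least 90 and every replicate individually at or above 90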;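 further: higher luciferase means less miR-122 activity so hits act as miR-122 inhibitors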
GSIS activator – GLuc luminescence reporter in INS-1E cells, primary screen for activators of glucose-dependent secretion of insulin; INS-1E GLuc reporter insulin secretion, 2-3 h; activation, % at 16.6 µM; 0.61% of 370,000 active; AID 743287, 2014;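 active means lowest replicate activation of at least 40%, so every replicate reaches that level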
Large screens that a line does not name were inactive; [ ] = another dose, or the depositor's remark. A selection: hits, their analogues and other compounds. The true share with any hit is near 3.1%.

CCNC(=O)C[C@H]1CC[C@H]2[C@@H](COc3ccc(NC(=O)c4ccccc4Cl)cc3C(=O)N2C)O1	none (no result: Ecoli rRNA inh, GSIS activator)
COc1cc(/C=C/C(=O)NCCc2ccc(S(N)(=O)=O)cc2)ccc1OCC#N	Ecoli rRNA inh -25.8 (no result: Cneo AK release, miR-122 sensor)
CCn1c(=O)c(C(=O)Nn2c(C)nc3ccccc3c2=O)c(O)c2ccccc21	none (no result: F508del corr, Env fusion inh, Ecoli rRNA inh, GSIS activator)
COc1cc(NC(=O)c2cnc(N)s2)cc(C(=O)Nc2cccc(C(F)(F)F)c2)c1	none
CN(C)CCCn1c(=S)[nH]c2sc3c(c2c1=O)CCCC3	none
Cc1cc(C(=O)Nc2ccc3c(c2)C(=O)N(C)[C@H]2CC[C@@H](CC(=O)N[C@@H](C)c4ccccc4)O[C@H]2CO3)no1	Cneo AK release 100
CC1Cc2ccccc2N1S(=O)(=O)c1cnc(Cl)c(Br)c1 (stereo not given)	Ecoli rRNA inh -27 (no result: miR-122 sensor)
CCCNC(=O)Nc1ccc2c(c1)C(=O)N(C)C[C@@H](OC)[C@@H](C)CN(CCC(F)(F)F)[C@H](C)CO2	none (no result: Cneo AK release, Env fusion inh)
CN(C(=O)CN1C(=O)NC2(CCc3ccccc32)C1=O)C1CCS(=O)(=O)C1 (stereo not given)	none
COc1ccccc1N1CCN(C(=O)CCc2nnc3ccc(N4CCC(C)CC4)nn23)CC1	Ecoli rRNA inh -23
CCC(C)NC(=O)C1CCCN(C(=O)Nc2ccc(F)cc2)C1 (stereo not given)	Env fusion inh 57 (no result: F508del corr, Ecoli rRNA inh, GSIS activator)
O=C(NCC[C@@H]1CC[C@H](NC(=O)C2CCCC2)[C@@H](CO)O1)c1cc(Cl)cc(Cl)c1	none
CCOc1ccc(N(CC(=O)NC(C(C)C)C(C)C)S(=O)(=O)c2ccc(OC)c(OC)c2)cc1	Ecoli rRNA inh -30.0 (no result: Cneo AK release, miR-122 sensor)
O=C(C[C@@H]1C[C@@H]2c3cc(NS(=O)(=O)c4ccc(F)cc4)ccc3O[C@@H]2[C@@H](CO)O1)NCCc1ccccc1	none
C[C@H](CO)N1C[C@H](C)[C@H](CN(C)S(=O)(=O)c2ccc(Cl)cc2)Oc2ccc(NC(=O)Nc3ccc(C(F)(F)F)cc3)cc2CC1=O	miR-122 sensor 94[16.7 µM] (no result: Cneo AK release)
O=C(C[C@@H]1C[C@@H]2c3cc(NC(=O)NC4CCCCC4)ccc3O[C@@H]2[C@@H](CO)O1)NC1CCCC1	none (no result: Cneo AK release, Env fusion inh, miR-122 sensor)
CCOC(=O)C1CCN(C(=O)CN(c2ccc3c(c2)OCCO3)S(=O)(=O)c2ccccc2)CC1	none (no result: Cneo AK release, miR-122 sensor)
C[C@@H]1CN([C@@H](C)CO)C(=O)c2cc(NC(=O)Cc3ccccc3)ccc2O[C@@H]1CN(C)Cc1ccc(Cl)c(Cl)c1	none (no result: Env fusion inh)
COc1cc(NC(=O)c2ccc([N+](=O)[O-])o2)ccc1NC(=O)c1ccco1	Ecoli rRNA inh -22
COc1cc2c(cc1OC)-c1cc(Nc3ccc(N(C)C)cc3)nc(=O)n1CC2	GSIS activator 79.1 (no result: Cneo AK release, miR-122 sensor)
COCCn1c(C)cc(C(=O)COC(=O)c2cccc(O)c2)c1C	none (no result: Cneo AK release)
CC(C)CC#Cc1ccc2c(c1)O[C@@H](CN(C)S(=O)(=O)c1ccc(F)cc1)[C@H](C)CN([C@H](C)CO)S2(=O)=O	none
Cc1ccc(CN2CC(=O)N3[C@H](CO)[C@H](c4ccc(Br)cc4)[C@@H]3C2)cc1	none (no result: Cneo AK release, Env fusion inh, miR-122 sensor)
C=CC[C@H](CC(=O)NCCO)C(=O)N[C@@H](COC(=O)[C@@H](CC=C)Cc1ccc(F)cc1)Cc1ccccc1	Env fusion inh 79
C[C@@H]1CN([C@@H](C)CO)C(=O)Cc2cc(NS(=O)(=O)c3cccs3)ccc2O[C@H]1CN(C)C(=O)Nc1ccc(F)cc1	none
COC(=O)[C@]12C[C@H](CC(=O)NCCc3ccccc3OC)C(=O)N(CCC3=CCCCC3)C1=C[C@H](C(C)(C)C)O[C@@H]2C	Env fusion inh 60.9, GSIS activator 40.9 (no result: Cneo AK release, miR-122 sensor)
CCn1c(CCCCc2n[nH]c(=S)n2CC)n[nH]c1=S	none (no result: Cneo AK release, miR-122 sensor)
O=C(O)CNC(=S)N(Cc1ccccc1)Cc1cccs1	none (no result: Cneo AK release, miR-122 sensor)
CCOc1ccc(NC(=O)[C@@H](NC(=O)OCc2ccccc2)[C@@H](C)CC)cc1	GSIS activator 49 (no result: Cneo AK release, F508del corr, Ecoli rRNA inh, miR-122 sensor)
CCn1c(CCCOc2ccc(Cl)cc2Cl)n[nH]c1=S	Ecoli rRNA inh -34
O=C(/C=C/c1ccccc1)NC(NC(=S)Nc1cccc(Cl)c1)C(Cl)(Cl)Cl (stereo not given)	Env fusion inh 63 (no result: F508del corr, Ecoli rRNA inh)
CN(C)Cc1cn(CC[C@H]2CC[C@@H](NS(=O)(=O)c3ccccc3)[C@@H](CO)O2)nn1	none (no result: miR-122 sensor)
C[C@H](O)C#Cc1cnc2c(c1)C(=O)N([C@@H](C)CO)C[C@@H](C)[C@H](CN(C)C(=O)Cc1ccccn1)O2	none
Cc1nc(NC(=S)Nc2ccccc2)sc1C	Ecoli rRNA inh -27 (no result: Cneo AK release, miR-122 sensor)
CN(C)c1ccc(-c2noc(C3CCN(S(=O)(=O)c4cccc(Cl)c4)CC3)n2)cc1	Env fusion inh 56.4 (no result: Cneo AK release, F508del corr, Ecoli rRNA inh, miR-122 sensor)
C[C@H](CO)N1C[C@H](C)[C@H](CN(C)S(=O)(=O)c2cccs2)Oc2ccc(NC(=O)Cc3ccccc3)cc2CC1=O	Env fusion inh 96[16.7 µM] (no result: Ecoli rRNA inh, GSIS activator)
CC(NCC(O)COCCC12CC3CC(CC(C3)C1)C2)c1ccccc1 (stereo not given)	Env fusion inh 73, GSIS activator 167 (no result: miR-122 sensor)
Cc1oc2ccc(O)cc2c1C(=O)c1ccc(Br)cc1	Ecoli rRNA inh -23.1 (no result: Cneo AK release, miR-122 sensor)
C/C(=N\NC(=O)COc1ccccc1-c1ccccc1)c1cccnc1	Ecoli rRNA inh -40 (no result: Cneo AK release, miR-122 sensor)
S=c1nc(-c2ccccc2Cl)n(Cc2cccnc2)c2c1CCCC2	Ecoli rRNA inh -26 (no result: Cneo AK release, F508del corr, miR-122 sensor)
Cc1ccc(S(=O)(=O)Nc2ccc3c(c2)C(=O)N([C@@H](C)CO)C[C@@H](C)[C@@H](CN(C)S(C)(=O)=O)OCCCC[C@@H](C)O3)cc1	none
COc1ccccc1CNc1nc(NCc2ccccc2OC)c2sccc2n1	none
C[C@@H]1CN([C@H](C)CO)C(=O)c2cc(NC(=O)Nc3ccc(C(F)(F)F)cc3)ccc2O[C@@H](C)CCCCO[C@H]1CN(C)S(=O)(=O)c1ccccc1	none
C[C@H]1CN([C@@H](C)CO)C(=O)c2cccc(NS(=O)(=O)c3cn(C)cn3)c2O[C@@H]1CN(C)C(=O)NC1CCCCC1	none (no result: Env fusion inh)
CC(=O)N1CCc2cc(S(=O)(=O)NCCCN3CCN(Cc4ccccc4)CC3)ccc21	miR-122 sensor 302 (no result: F508del corr, Ecoli rRNA inh, GSIS activator)
CCOc1ccc(OCc2cccc(C(=O)O)c2)cc1	Ecoli rRNA inh -24 (no result: Env fusion inh)
COCCOC(=O)c1c(C)oc2ccc(NS(=O)(=O)c3ccccc3)cc12	none (no result: Env fusion inh)

Screens: PubChem BioAssay, Broad Institute
